Screening data from PubChem.
An excerpt weighted towards active compounds, which were near 1.8% of everything screened.
CRFR2-BP antag – blocks CRF-induced signaling of the CRF-BP/CRF-R2 complex; AID 588475; actives 0.59% (n = 350,000); inhibition, % at 11.8 µM; HEK293 CRF-R2/CRF-BP, CRF-induced calcium fluorescence;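 active = inhibition of the ligand-induced calcium signal above about 50% at the single tested concentration, limit read from the data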
697 NFkB inh – lowers PMA/ionomycin-induced NF-kB signal in 697 B cells; 697 B-cell NF-kB luciferase reporter, 16 h; inhibition, % at 4 µM; actives 0.33% (n = 330,000); in the data active = inhibition above about 35%
Jurkat NFkB inh – lowers PMA/ionomycin-induced NF-kB signal in Jurkat cells | PMA/ionomycin-induced NF-kB luciferase reporter, luminescence | inhibition, % at 4 µM | actives 0.53% (n = 330,000) | AID 435003; in the data active = inhibition above about 50%
UPR XBP1 act – adaptive UPR (XBP1) activation. CHO-XBP1 luciferase reporter, IRE1-XBP1 UPR activation, luminescence; percent of tunicamycin response, DMSO as zero. activation, % at 20 µM. actives 0.33% (n = 330,000). AID 463104;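 active = versus positive control, 20 µM dose yields 30% or more activation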;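 also: 100% = tunicamycin at 10 µg/mL and 0% = DMSO only wells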
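Assay system: CHO-XBP1 luciferase reporter cells; Schedule: 6 h treatment, 37 °C; Detection: glow luminescence from Steady-Glo reagent; Benchmarks: high control tunicamycin 10 µg/mL final, low control DMSO vehicle only.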
UPR CHOP act – activators of apoptotic arm of unfolded protein response (CHOP) | CHO-CHOP luciferase reporter, UPR activation, luminescence; percent of tunicamycin response over DMSO baseline | activation, % at 10 µM | actives 0.34% (n = 330,000) | AID 449763;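 active = at 10 µM dose, activation of 40% or more, normalized to positive control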;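 also: 100% = tunicamycin at 10 µg/mL and 0% = DMSO alone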
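Dosing – one dose, 10 µM in 0.5% DMSO · System – CHO-CHOP cells, stable luciferase reporter of PERK-eIF2a-CHOP signalling · Input – 500 cells/well · Control set – tunicamycin 10 µg/mL final as positive, DMSO-only wells as negative · Timing – 6 h compound treatment, 37 °C · Measure – % activation vs tunicamycin · Technique – luminescence read with Steady-Glo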
Jurkat NFkB conf – inhibitors of the PMA/ionomycin-induced NF-kB reporter in Jurkat cells, retest; shares compounds with Jurkat NFkB inh; Jurkat NF-kB luciferase, 16 h; inhibition, % at 4 µM; actives 27% (n = 2,700); AID 435020;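 active = inhibition reaching about 45% at 4 µM in either replicate, limit read from the data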;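 also: plate controls were PMA/ionomycin stimulated DMSO wells for no effect and unstimulated DMSO wells for full effect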
697 NFkB conf – lowers PMA/ionomycin-induced NF-kB signal in 697 B cells; shares compounds with 697 NFkB inh; inhibition, % at 4 µM; actives 35% (n = 2,000); 697 B-cell NF-kB luciferase, 16 h; in the data active = inhibition mostly above about 28%, no sharp cut-off; inactive = mostly below about 22%
CHOP UPR conf – apoptotic UPR (CHOP) activation, confirmed | shares compounds with UPR CHOP act | CHO-CHOP cells, CHOP-luciferase reporter luminescence; percent of tunicamycin response, DMSO as zero | activation, % at 10 µM | actives 64% (n = 1,000) | AID 463112; in the data active = activation above about 33%;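 also: 0% = DMSO wells and 100% = tunicamycin 10 µg/mL wells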
* hit, by the source's call; . = no result shown.

SMILES | CRFR2-BP antag | 697 NFkB inh | Jurkat NFkB inh | UPR XBP1 act | UPR CHOP act | Jurkat NFkB conf | 697 NFkB conf | others
C[C@@H]1O[C@@H](O[C@H]2C[C@@H](O)[C@]3(CO)[C@H]4[C@H](O)C[C@]5(C)[C@@H](C6COC(=O)C6)CC[C@]5(O)[C@@H]4CC[C@]3(O)C2)[C@H](O)[C@H](O)[C@H]1O (some centres undefined) | -42 | -403 | 96* | -2 | 0 | 72* | -496
CCOc1cc2c(cc1OCC)-n1cccc1C(c1cccc(OCC)c1O)NC2 (centres undefined) | -21 | 13 | -23 | -7 | 0 | . | .
CCOC(=O)C(NC(=O)C(Cc1ccc(N(CCCl)CCCl)cc1)NC(C)=O)C(C)C (centres undefined) | 9 | -1 | -10 | 1 | -1 | . | .
CC1C2Cc3ccc(O)cc3[C@]1(C)CCN2CCc1ccccc1 (some centres undefined) | -8 | 2 | -5 | -1 | 1 | . | .
Cc1cc(N=Nc2ccccc2C)ccc1N | -4 | -330 | -72 | 6 | 5 | . | -113
Oc1ccccc1-[n+]1c(-c2ccccc2)cc(-c2ccccc2)c(O)c1-c1ccccc1 | 1 | -5 | -2 | 1 | 4 | . | .
CC(C)NC1C2CCC(CC2)C1(O)c1ccc(Cl)c(Cl)c1 (centres undefined) | -26 | . | . | . | . | . | .
CCS(=O)(=O)NC(C)c1nnc2n1-c1ccc(Br)cc1C(c1ccccc1Cl)=NC2 (centres undefined) | -8 | -5 | 2 | -1 | 0 | . | .
CC1CCCC(NC(=O)COC(=O)c2cn(C)c3ccccc23)C1C (centres undefined) | 4 | 1 | 3 | -3 | 2 | . | .
COc1cc2nc(CN3CC=C(c4ccccc4)CC3)[nH]c(=O)c2cc1OC | 8 | 26 | 59* | -2 | -2 | 52* | .
CCOC(=O)C1(CCc2ccccc2)CCN(CC(O)CO)CC1 (centres undefined) | 3 | 7 | -10 | -4 | 0 | . | .
C[C@H]1CCC/C=C/[C@@H]2C[C@H](O)C[C@H]2[C@H](O)/C=C/C(=O)O1 | 4 | 66* | 98* | 12 | 115* | -15 | 81*
Nc1ncnc2c1ccn2[C@@H]1O[C@H](CO)[C@@H](O)[C@H]1O | 3 | 75* | 86* | -6 | -4 | 85* | 98*
C=C(CO)CC1CC(O)[C@]2(C)OC3CC4OC5C[C@]6(C)O[C@]7(C)CCC8OC9C[C@]%10(C)OC%11C(C)=CC(=O)OC%11CC%10OC9C[C@@H](C)C8OC7CC6O[C@]5(C)C/C=C\C4OC3CC2O1 (some centres undefined) | -2 | 19 | 23 | 3 | 3 | . | .
C[C@@H]1O[C@@H](O[C@@H]2C=C3CC[C@@H]4C(CC[C@]5(C)[C@@H](c6ccc(=O)oc6)CC[C@]45O)[C@@]3(C)CC2)[C@H](O)[C@H](O)[C@H]1O (some centres undefined) | 3 | 90* | 100* | -4 | 1 | 94* | 99*
COc1ccc(-n2c(C)nc3ccccc3c2=O)c([N+](=O)[O-])c1 | 4 | 12 | -3 | -4 | 1 | . | .
CC(=O)OC[C@]12CCC(C)=C[C@H]1O[C@@H]1[C@H](O)[C@@H](OC(C)=O)[C@@]2(C)[C@]12CO2 | 4 | 98* | 97* | -6 | -6 | 99* | 94*
CC1=CC2/C=C(\C)CCC(O)C(O)/C=C/C(=O)C23C(=O)NC(CC(C)C)C3C1C (centres undefined) | 12 | 38* | 79* | -9 | -10 | 19 | -3
COc1cc2c(cc1OC)[C@@H]1C(=O)c3ccc4c(c3O[C@@H]1CO2)C[C@H](C(C)C)O4 | 9 | 71* | 74* | -4 | 8 | 78* | 81*
COc1cc([C@@H]2c3cc4c(cc3[C@@H](OC)[C@H]3COC(=O)[C@H]23)OCO4)cc(OC)c1O | -1 | -68 | 57* | 8 | 0 | 47* | .
NC(=S)c1cn(C2OC(CO)C(O)C2O)c2ncnc(N)c12 (centres undefined) | -19 | . | . | . | . | . | .
C=C(C=O)CC1CC(O)[C@]2(C)OC3CC4OC5C[C@]6(C)O[C@]7(C)CCC8OC9C[C@]%10(C)OC%11C(C)=CC(=O)OC%11CC%10OC9C[C@@H](C)C8OC7CC6O[C@]5(C)CC5OC5C4OC3CC2O1 (some centres undefined) | -10 | -390 | 96* | -8 | -9 | 96* | 38*
CC(=NNC(=S)N1CC2CCC(CC2)C1)c1nccs1 | -14 | . | . | . | . | . | .
Nc1ccccc1C(=O)OCCc1ccccc1 | 15 | -263 | -178 | 1 | 3 | -104 | -250
COc1ccc(/C=C2/C(=O)N(Cc3ccco3)C(=O)N(C(C)C)C2=O)cc1 | -11 | -11 | -5 | -2 | -2 | . | .
SMILES | CRFR2-BP antag | 697 NFkB inh | Jurkat NFkB inh | UPR XBP1 act | UPR CHOP act | Jurkat NFkB conf | 697 NFkB conf | others
C[C@@H]1O[C@@H](O[C@@H]2C=C3CCC4C(CC[C@]5(C)[C@@H](c6ccc(=O)oc6)CC[C@]45O)[C@@]3(C)CC2)[C@H](O)[C@H](O)[C@H]1O (some centres undefined) | 7 | 102* | 100* | -7 | -2 | 97* | 99*
CC(=O)c1cn(Cc2ccccc2C#N)c2ccccc12 | 3 | 47* | 52* | -1 | 1 | 55* | 30*
CCN1/C(=C\C=C\C2=[N+](CC)c3ccccc3C2(C)C)C(C)(C)c2ccccc21 | -276 | -37 | 100* | 3 | 46* | 80* | . | CHOP UPR conf=24
C=C1C(=O)O[C@@H]2C[C@@H](C)[C@@H]3C=CC(=O)[C@@]3(C)[C@@H](O)[C@H]12 | 6 | 102* | 99* | -12 | -9 | 95* | 105*
COc1ccc2c3c1OC1C(=O)CC[C@@]4(O)[C@@H](C2)N(CC2CC2)CC[C@]314 (some centres undefined) | -1 | 7 | 1 | -1 | 1 | . | .
Cc1ccc(OC(=O)N(C)C[C@H]2OCc3cnnn3CCCC(=O)N([C@@H](C)CO)C[C@H]2C)cc1 | 6 | . | . | . | . | . | .
Cc1ccc(N)c(C(=O)c2ccccc2)c1 | 17 | 14 | -9 | -1 | 0 | . | .
